# The list is not random: actives were taken first. Their share in the collection is about 12%.
# Diaph act CS = diaphorase activation or chemical reduction counter-screen. Diaphorase/resazurin coupled assay, resorufin fluorescence, 16 min; stronger effect = higher value; 1 = vehicle wells, 0 = NADH-free wells. activation factor at 20 µM. 190,000 compounds, 0.005% hits;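 active = diaphorase activity raised at least twofold by the compound at 20 µM; inactive = activation factor below 2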
#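 Material: Purified diaphorase enzyme from Clostridium kluyveri | Buffer or medium: 50 mM HEPES pH 7.4 with 4.542 mM MgCl2, 0.005% Tween 20 | Times: 16 min enzyme reaction, ambient temperature | Signal: Red resorufin fluorescence at 544/590 nm excitation/emission | Measure: Increased resorufin signal from activators or reducing compounds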
# ROMK primary = human ROMK K+ channel modulation, primary screen; P48048; Tet-inducible ROMK, thallium flux fluorescence; actives lie on both sides; B-score at 10 µM; 130,000 compounds, 2% hits; AID 1918;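 active = signal ratio slope over the read window, or its plate-corrected B-score, at least 3 SD from the plate mean, either direction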;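 note: B-score of the F/F0 ratio slope over 7 to 12 s after thallium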
# Diaph inh CS = diaphorase inhibition or chemical oxidation counter-screen | diaphorase resazurin-to-resorufin fluorescence, NADH, 16 min; bacterial (C. kluyveri) enzyme, not human | 190,000 compounds, 0.69% hits | inhibition, % at 20 µM;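 active = primary screen inhibition at 20 µM above a set limit, cut at about 50% in these data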;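 note: plate controls were DMSO with full reaction for no effect and wells lacking NADH for full effect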
#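 Detection: fluorescence of resorufin formed from resazurin, Ex 544/Em 590 nm; test system: Clostridium kluyveri diaphorase enzyme; amount: 0.14 U/mL diaphorase, enzyme working solution; times: 16-min room-temperature incubation before reading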
# WT yeast gro inh = growth inhibition of WT yeast, mitochondrial fusion screen; mitochondrial fusion phenotypic screen, WT strain; inhibition, % at 10 µM; 190,000 compounds, 2.1% hits; in the data active = inhibition above about 58%; tested in S. cerevisiae
# L major viab = reduces viability of Leishmania major promastigotes. resazurin fluorescence viability. inhibition, % at 10 µM. 200,000 compounds, 9% hits. AID 1063; in the data active = inhibition above about 50%;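 note: promastigotes grown with compound for 44 hours at 28 °C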
# KCC2 mod = modulates chloride dependent transport by human KCC2. KCC2 cells, thallium flux FluoZin-2 fluorescence. AID 1456. 190,000 compounds, 2.2% hits. B-score of Tl+ flux slope (higher = more flux/activation; lower = inhibition) at 10 µM. Q9H2X9;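 active = thallium flux slope and its plate-corrected score both differing from the plate sample mean at a set confidence after two filtering rounds, in either direction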;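 note: slope of fluorescence scaled to starting intensity during 10 to 20 s after thallium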
# Lmaj promast 1uM = inhibitors of Leishmania major promastigote growth, repeat at 1 uM; L. major promastigote growth, resazurin fluorescence, 48 h; 1,100 compounds, 13% hits; AID 1258; shares compounds with L major viab; inhibition, % at 1 µM;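 active = inhibition above about 50% in both repeat tests, limit read from the data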
# Starred values were filed as active, the others as inactive; ? = inconclusive; / = no result given.
SMILES,Diaph act CS,ROMK primary,Diaph inh CS,WT yeast gro inh,L major viab,KCC2 mod,Lmaj promast 1uM
CCC1CC(/C(C)=N/NC(N)=O)OC1=O (centres undefined),1,0.24,0,-6,-4,0.89,/
C=CCn1cc(C(C)=O)c(=O)[nH]c1=O,1,0.018,0,-4,0,-1.4,/
NCC12CC3CC(C1)CC(c1ccc(Cl)cc1)(C3)C2,1.2,-1.2,-18,73*,100*,2.7,94*
FC(F)Oc1ccc(/C=N/c2c(-c3ccc(OC(F)F)cc3)nc3n2CCS3)cc1,0.9,0.18,5,-2,72*,-1.4,22
Cc1ccc(CNC(=O)Cc2ccc(-c3ccccc3)cc2)cc1,1,/,1,/,2,0.88,/
Cc1ccc(C2N3CC4([N+](=O)[O-])CN2CC([N+](=O)[O-])(C3)C4(C)C)cc1 (centres undefined),1,0.66,0,24,65*,0.31,3
COc1ccc(/C=C2\N=C(SC)N(C)C2=O)cc1,0.9,/,13,3,-3,-0.18,/
N#CC1(c2ccc(NC(=O)c3ccccc3F)cc2)CCCC1,0.9,/,8,43,-6,-0.32,/
Cc1ccc(S(=O)(=O)NC(C)(C)CSc2nnc(Nc3ccccc3)s2)cc1,0.9,-0.0024,15,-11,100*,1.1,-6
O=C1Nc2ccccc2/C1=N\N=C\c1ccc(O)c(O)c1,/,/,/,/,/,-0.91,/
Cc1nc(C(=O)Nc2cc(Cl)ccc2Cl)nn1-c1cc(OC(C)C)c(Cl)cc1Cl,0.9,/,12,3,14,-0.4,/
Cc1ccc(CC(=O)Nc2ncc([N+](=O)[O-])s2)cc1,0.8,-1.7,24,16,16,-0.66,/
Cc1ccc2nc(N(CCCN(C)C)C(=O)CCc3ccccc3)sc2c1,1,/,4,94*,66*,0.27,-16
CCOC(=O)c1cc(-c2ccc(N)cc2)sc1N,0.9,/,9,19,60*,-0.66,-5
CCOC(=O)C(NC(=O)c1ccccc1Cl)(Nc1ccc(C)c(C)c1)C(F)(F)F (centres undefined),0.8,-1.5,19,28,-2,-0.066,/
CN1CCCC1CCNC1C2CC3CC(C2)CC1C3 (centres undefined),0.9,/,6,12,53*,-0.18,-18
Cc1ccc(S(=O)(=O)c2ccc(NN)cc2)cc1,0.9,1.3,6,28,97*,0.34,-10
COc1ccc(CC(=O)NC(C)c2nnc(SCC(=O)c3ccc(Br)cc3)n2C)cc1 (centres undefined),0.9,/,11,-5,75*,0.49,-4
Cc1cc(/C=C2\C(=N)N3N=CSC3=NC2=O)c(C)n1Cc1ccccc1,/,-0.93,/,/,/,-0.7,/
O=S(=O)(/N=C(\Nc1ccc(F)cc1)C(F)(F)F)c1ccccc1,1,-0.8,-4,0,-5,/,/
C/C(CCN1CCc2nc(-c3ccccc3)c(-c3ccccc3)cc2C1)=N\O[C@@H](C)c1cc(-c2c(C)cc(C)cc2C)no1,0.9,-0.43,9,24,83*,0.77,-12
Brc1cccc(-c2nnc3sc(CNC4CCCC4)cn23)c1,0.8,/,17,15,85*,-0.72,?
S=c1[nH]c(-c2ccccc2)cn1/N=C/c1ccncc1,/,-0.49,/,/,/,1.8,/
COc1ccccc1NC(=O)C(NC(=O)OC(C)(C)C)C(C)OCc1ccccc1 (centres undefined),0.9,/,12,11,4,-1.1,/
Cc1ccc(C)c(-c2csc(NC(=O)c3cnccn3)n2)c1,0.9,3.4,12,1,2,1.4,/
SMILES,Diaph act CS,ROMK primary,Diaph inh CS,WT yeast gro inh,L major viab,KCC2 mod,Lmaj promast 1uM
COc1cccc2c(=O)c(C/C=C(/C)Cl)c(C)[nH]c12,0.8,/,17,19,100*,0.27,99*
CC(=O)C1=C(C)N(Cc2ccccc2)C(=O)N[C@H]1c1ccco1,/,/,/,/,/,-0.6,/
CC1=NN(c2ccc(C)cc2)C(=O)/C1=C\c1ccc(Br)s1,1,-0.21,0,3,99*,0.6,20
COCCN1C=C(C(=O)OC)C(c2ccccc2Cl)C(C(=O)OC)=C1,0.9,0.54,8,-16,1,0.19,/
O=C1C(Cl)=C(N2CCCCC2)C(=O)C(Cl)=C1c1cnc(N2CCCCC2)s1,0.4,/,62*,8,59*,0.23,2
COc1cccc(C(=O)NC2CCN(C(=O)N3c4ccccc4Sc4ccccc43)CC2)c1,0.8,/,19,53,71*,/,-3
COc1ccc(NS(=O)(=O)c2ccc3nc(COc4ccc5ccccc5c4)[nH]c3c2)cc1,0.9,/,13,-11,27,-0.2,/
CCOc1c2ccc(C(=O)NCc3ccc4c(c3)OCO4)cc2nn1CCOC,0.9,1,15,-19,-5,-1.3,/
CC1=CC(C)(C)Nc2ccc(C)cc21,0.7,/,33,25,-3,0.84,/
CC1(C)CC(=O)c2cc(C(=O)NNc3ccccc3)c(=O)n(-c3ccccc3)c2C1,1,-0.46,1,6,52*,-0.52,11
Cc1nc2ccccn2c1C(=O)NC1CCCc2ccccc21 (centres undefined),0.9,-0.077,7,11,-2,-0.11,/
CC(=O)NCCCC(=O)NNC1CC(=O)N(c2cccc(Cl)c2)C1=O (centres undefined),/,/,/,/,/,-0.65,/
OC(CC1CC12c1ccccc1-c1ncccc12)(c1ccccc1)c1ccccc1 (centres undefined),0.8,/,20,74*,69*,-1.2,9
COc1ccc(C(=O)NCCCOc2cccc(NC(C)=O)c2)cc1,/,/,/,/,/,0.48,/
O=[N+]([O-])c1cc(S(=O)(=O)Nc2ccccc2)ccc1-n1nnc2ccccc21,0.8,/,20,-15,66*,-2.6,-13
CCOC(=O)C1C(C(=O)OCC)C1(c1ccccc1)c1ccccc1 (centres undefined),0.8,/,18,20,89*,-0.013,-2
COc1ccc(/C=N/NC(=O)CSCc2ccc([N+](=O)[O-])cc2)cc1OC,0.9,/,8,-9,41,0.084,/
CCOc1ccc(-c2nc(N)ncc2Oc2cccc(OC)c2)c(O)c1,1,1.1,3,11,36,-1.1,/
CCSC1=C(C#N)C2(CCCCC2)C2=C(CC(C)(C)CC2=O)N1,0.8,-0.98,16,-1,22,-1.1,/
COc1cc(/C=N/NC(N)=S)cc(Br)c1OCc1ccccc1F,0.9,-0.017,10,34,99*,0.67,22
COc1ccc(/C=C2\CN(Cc3ccccc3)C/C(=C\c3ccc(OC)cc3OC)C2=O)c(OC)c1,0.9,/,7,1,71*,-1.7,-2

# Screening data as filed in PubChem BioAssay.
